TRPC4 agonist = activators of mouse TRPC4 channel, primary screen, Fluo4 calcium, HEK293 TRPC4beta/mu-opioid cells; Fluo4 calcium fluorescence; stronger effect = higher value; Short transient receptor potential channel 4 (Mus musculus), Q9QUQ5; AID 2237, 2010; B-score at 10 µM; actives 0.49% (n = 310,000);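 active = B-score above 5 SD of library B-scores, and initial fluorescence ratio not above library mean plus 5 SD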;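 also: positive B-score marks a calcium rise read as TRPC4 activation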
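system = HEK293 cells stably co-expressing mouse TRPC4beta and mu-opioid receptor | schedule = Fluo4 dye loading 45 min at room temperature, 110 s recording | measure = B-scored integrated calcium fluorescence ratio | signal = Fluo4 calcium-sensitive dye fluorescence, kinetic, 1 Hz baseline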
TRPC4 block = inhibitors of mouse TRPC4 channel, primary screen, Fluo4 calcium, HEK293 TRPC4beta/mu-opioid cells; AID 2247, 2010; Short transient receptor potential channel 4 (Mus musculus), Q9QUQ5; actives 0.39% (n = 300,000); DAMGO-evoked Fluo4 calcium flux; stronger effect = lower value; B-score at 10 µM;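 active = B-score over 3 SD under the library average, no early fluorescence shift, positive overall ratio signal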
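Signal: kinetic Fluo4 fluorescence imaging of calcium influx. Material: stable TRPC4beta/mu-opioid receptor HEK293 cells. Probe or stimulus: DAMGO in two steps, submaximal then maximal.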
TRPC6 inh = mouse TRPC6 channel inhibitors, primary screen, cell-based, HEK293, membrane potential dye; ACh-evoked depolarization; stronger effect = lower value; B-score at 10 µM; actives 1.1% (n = 310,000);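 active = B-score under library mean minus 3 SD, initial fluorescence not abnormally high, positive integrated signal ratio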;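 also: B-score derived from integrated fluorescence ratio over the kinetic read; more negative B-score means stronger inhibition of depolarization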
Target sequence (Q61143 whole entry, looked up): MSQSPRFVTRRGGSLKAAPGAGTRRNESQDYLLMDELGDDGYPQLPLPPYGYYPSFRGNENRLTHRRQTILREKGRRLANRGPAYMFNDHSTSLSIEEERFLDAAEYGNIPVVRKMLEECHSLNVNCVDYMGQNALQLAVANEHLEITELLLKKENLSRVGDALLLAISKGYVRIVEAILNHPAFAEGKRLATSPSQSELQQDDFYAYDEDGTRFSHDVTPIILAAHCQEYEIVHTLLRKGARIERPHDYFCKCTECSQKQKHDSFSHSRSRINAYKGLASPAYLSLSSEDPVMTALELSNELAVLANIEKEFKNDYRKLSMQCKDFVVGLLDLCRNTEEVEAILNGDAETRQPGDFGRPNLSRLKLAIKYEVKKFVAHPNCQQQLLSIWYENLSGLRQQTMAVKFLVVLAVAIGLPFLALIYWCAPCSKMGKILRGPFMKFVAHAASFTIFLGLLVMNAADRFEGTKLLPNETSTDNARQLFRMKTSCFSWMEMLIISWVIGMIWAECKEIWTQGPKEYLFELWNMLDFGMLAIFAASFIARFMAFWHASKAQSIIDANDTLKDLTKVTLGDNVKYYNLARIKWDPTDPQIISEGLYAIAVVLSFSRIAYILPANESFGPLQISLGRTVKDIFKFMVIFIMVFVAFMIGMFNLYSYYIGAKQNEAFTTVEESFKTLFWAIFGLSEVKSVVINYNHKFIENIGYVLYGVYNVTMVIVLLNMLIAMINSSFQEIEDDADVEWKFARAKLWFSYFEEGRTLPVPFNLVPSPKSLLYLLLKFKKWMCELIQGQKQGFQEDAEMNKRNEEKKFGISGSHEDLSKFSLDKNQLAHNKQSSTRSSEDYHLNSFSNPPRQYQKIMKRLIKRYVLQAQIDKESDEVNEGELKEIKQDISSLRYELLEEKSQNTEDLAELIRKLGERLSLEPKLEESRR
TRPC4 potent = positive allosteric modulators of TRPC4, primary screen, cell-based, mouse TRPC4beta, HEK293 mu-opioid, Fluo-4 calcium; Short transient receptor potential channel 4 (Mus musculus), Q9QUQ5; DAMGO EC20, Fluo-4 Ca2+ flux; stronger effect = higher value; B-score at 10 µM; actives 0.42% (n = 310,000);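 active = B-score of calcium response area above 5 SD of library B-scores, with initial fluorescence ratio within 5 SD of library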;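 also: B-score of integrated fluorescence ratio over time as area under calcium response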
TRPC6 act = mouse TRPC6 channel activators, primary screen, cell-based, HEK293, membrane potential dye; Short transient receptor potential channel 6 (Mus musculus), Q61143; HEK293-TRPC6 membrane potential dye fluorescence; stronger effect = higher value; B-score at 10 µM; actives 0.13% (n = 310,000); AID 2550, 2010;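 active = B-score of the integrated fluorescence ratio above library mean plus 3 SD, and starting fluorescence ratio within library mean plus 5 SD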;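 also: higher score means more depolarization so channel activation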
DNA FID counter = compounds displacing fluorescent DNA intercalator, primary screen, artefact control for HCV NS3 helicase inhibitor project, biochemical, FID fluorescence. actives 0.17% (n = 290,000). inhibition, % at 7.9 µM. DNA fluorescent intercalator displacement; in the data active = inhibition above about 37%;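 also: 0% = vehicle and 100% = reference compound; higher means more ethidium bromide displaced from hairpin DNA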
TRPC4 spec 2 = second check of whether TRPC6 inhibitors also affect mouse TRPC4 | inhibition, % at 10 µM | actives 42% (n = 920) | shares compounds with TRPC6 inh | AID 2776 | HEK293 TRPC4/MOR, membrane potential dye fluorescence; channel activated by saturating DAMGO dose;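 active = compounds whose fluorescence signal differed from control wells by over 3 SD, either direction, in both duplicate plates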
TRPC4 spec = mouse TRPC4 modulation by TRPC6 hits, confirmation, selectivity assay for TRPC6 inhibitor project, cell-based, HEK293 TRPC4/mu-opioid, membrane potential dye | shares compounds with TRPC6 inh | membrane potential fluorescence | activity change, negative = inhibition, % at 10 µM | actives 61% (n = 920);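 active = rise or fall in signal beyond 3 SD of buffer-only wells in both replicate plates, either sign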;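 also: integrated kinetic ratio of fluorescence range over baseline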
HEK293 MPD ctr 2-1 = nonspecific membrane potential effects, parental HEK293, confirmation, counter-screen for TRPC6 inhibitor project, cell-based, second counter screen. shares compounds with TRPC6 inh. parental HEK293 membrane potential dye fluorescence; maximal acetylcholine challenge after compound addition. signal change vs control, % at 10 µM. actives 31% (n = 920). AID 2779, 2010;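 active = membrane potential signal moving either way by over 3 SD of the maximum-effect control, in both duplicate plates, meaning non-specific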
HEK293 MPD ctr-1 = membrane potential modulation in parental HEK293, confirmation, counter-screen for TRPC6 inhibitor project, cell-based | shares compounds with TRPC6 inh | parental HEK293 membrane potential dye fluorescence | membrane potential signal change, % at 10 µM | actives 60% (n = 920);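 active = membrane potential signal shifting up or down by more than 3 SD of buffer-only wells, on both duplicate plates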
HEK293 MPD ctr-2 = parental HEK293 membrane potential modulation, confirmation, counter-screen for TRPC6 modulator project, cell-based | actives 51% (n = 2,400) | membrane potential dye fluorescence | shares compounds with TRPC6 inh | membrane potential signal change, % at 10 µM | AID 488924, 2010;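 active = membrane potential signal moves up or down beyond 5 SD from buffer-only wells, on both duplicate plates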
HEK293 MPD ctr 2-2 = second check of TRPC6 modulator effects in parental HEK293 cells; inhibition, % at 10 µM; AID 488926; membrane potential dye fluorescence; after compound, maximal acetylcholine stimulation; shares compounds with TRPC6 inh; actives 14% (n = 2,400);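 active = membrane potential signal drops by more than 5 SD from the mean control signal, in both duplicate plates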;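 also: plate controls were acetylcholine ECmax control wells for no effect and buffer only wells for full effect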
TRPC4/MOR mod = TRPC4 modulation by TRPC6 hit compounds, confirmation, selectivity assay for TRPC6 modulator project, cell-based, HEK293 TRPC4/mu-opioid, membrane potential dye, mouse; shares compounds with TRPC6 inh; membrane potential fluorescence; percent change from control (negative = decrease, positive = increase), % at 10 µM; actives 69% (n = 2,400); AID 488927, 2010;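 active = membrane potential signal moved up or down beyond 5 SD of buffer control wells, in both duplicate plates, actives on both sides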;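 also: plate controls were assay buffer wells for no effect and DAMGO maximal-effect wells for full effect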
TRPC4 ctr inh 2 = second check of whether TRPC6 modulators also affect mouse TRPC4; actives 55% (n = 2,400); shares compounds with TRPC6 inh; HEK293 TRPC4/mu-opioid, membrane potential dye fluorescence; stimulated with maximal-effect DAMGO; inhibition, % at 10 µM;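 active = drop in membrane potential signal beyond 5 SD of the control wells in both duplicate plates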;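 also: TRPC4 counter screen for TRPC6 hits run under conditions tuned for TRPC6 not TRPC4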
TRPC6 inh conf = mouse TRPC6 channel inhibitors, confirmation, HEK293 cells, membrane potential dye, duplicate. shares compounds with TRPC6 inh. ACh-evoked depolarization. inhibition, % at 10 µM. actives 43% (n = 3,300). AID 488960, 2010;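 active = fluorescence ratio falls more than 5 SD below the full-stimulation control mean, in both duplicate runs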;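 also: integrated fluorescence ratio of peak minus minimum over baseline after agonist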
TRPC6 act confirm = mouse TRPC6 channel activators, confirmation, HEK293 cells, membrane potential dye, duplicate | actives 11% (n = 2,800) | HEK293-TRPC6 membrane potential dye fluorescence, FDSS | shares compounds with TRPC6 inh | activation, % at 10 µM | AID 488961, 2010;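 active = ratio signal rise beyond 5 SD above unstimulated control wells' mean, seen in both duplicate runs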;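 also: plate controls were buffer EC0 wells for no effect and acetylcholine ECmax response for full effect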
Numbers without * were called inactive; i = inactive; nt = no result shown. Hits are enriched below; roughly 2.3% of the tested compounds scored in any of these assays.

SMILES	TRPC4 agonist	TRPC4 block	TRPC6 inh	TRPC4 potent	TRPC6 act	DNA FID counter	HEK293 MPD ctr-2	HEK293 MPD ctr 2-2	TRPC4/MOR mod	TRPC4 ctr inh 2	TRPC6 inh conf	TRPC6 act confirm	others
Cc1ccc(NC(=O)CSc2nnc3ccc(-c4ccncc4)nn23)cc1	i	i	i	i	i	nt	nt	nt	nt	nt	nt	nt
Cn1nc(C(=O)NCCCN2CCCCC2)c2c1-c1ccccc1SC2	i	i	i	i	i	32	nt	nt	nt	nt	nt	nt
CN(/C(=N\S(=O)(=O)c1ccccc1)c1ccccc1)c1ccc(O)cc1	i	i	i	i	i	-21	nt	nt	nt	nt	nt	nt
CCCN(C(=O)COC(=O)CCOc1ccccc1C)c1c(N)n(Cc2ccccc2)c(=O)[nH]c1=O	i	i	i	i	i	-33	nt	nt	nt	nt	nt	nt
CCN(CC)CCn1nc2c3c(cccc3c1=O)-c1ccccc1-2	i	i	-5.8*	i	i	40*	-78%*	i	-18%*	55%*	40%*	i
Cc1cc(NC(=O)CSc2ccnc(=O)[nH]2)no1	i	i	i	i	i	nt	nt	nt	nt	nt	nt	nt
O=C1CCCC/C1=C\Nc1ccc(S(=O)(=O)Nc2cnc3ccccc3n2)cc1	i	i	i	i	i	-7	nt	nt	nt	nt	nt	nt
N#Cc1cccc(C(=O)Nc2cccc(S(=O)(=O)N3CCCC3)c2)c1	i	i	i	i	i	-12	nt	nt	nt	nt	nt	nt
OC(CCN1CCCCC1)(c1ccccc1)C1CCCCC1 (configuration not stated)	i	i	-5.2*	i	i	8	208%*	80%*	42%*	i	78%*	nt
Cc1cc(C)c2sc(N(CCCN(C)C)C(=O)c3ccc(Br)s3)nc2c1	i	i	-9.6*	i	i	14	nt	nt	nt	nt	78%*	i	TRPC4 spec 2=35%*;TRPC4 spec=-17%*;HEK293 MPD ctr 2-1=i;HEK293 MPD ctr-1=i
CCCc1cc(C(=O)N2CCCC(Cc3ccccc3C)(C(=O)OCC)C2)no1 (configuration not stated)	i	i	i	i	i	-61	nt	nt	nt	nt	nt	nt
Cc1ccc(-n2c(-c3cccc(C)c3)n[nH]c2=S)cc1	i	i	-18*	i	i	-15	i	i	i	i	i	i
CN(/C(=N/S(=O)(=O)c1ccccc1)c1ccccc1)S(=O)(=O)c1ccccc1	i	i	-6.5*	i	i	-1	i	i	10%*	i	i	i
C=CCn1c(=N)n(CC(=O)OC)c2ccccc21	i	i	i	i	i	6	nt	nt	nt	nt	nt	nt
c1ccc(Nc2nc(NCC3CCCO3)c3ccccc3n2)cc1 (configuration not stated)	i	-6*	-8.8*	i	i	22	nt	nt	nt	nt	53%*	i	TRPC4 spec 2=31%*;TRPC4 spec=-15%*;HEK293 MPD ctr 2-1=i;HEK293 MPD ctr-1=-135%*
CCOC(=O)c1c(NC(=O)c2cccc([N+](=O)[O-])c2C(=O)O)sc2c1CCCC2	i	i	i	i	37*	-13	210%*	i	37%*	i	i	102%*
COc1ccccc1Nc1nnc(SCC(=O)N2CCCC2=O)s1	i	i	-5.1*	i	i	-11	i	i	i	i	i	i
C=CCS(=O)(=O)N1CCCC(N2CCN(c3ccccc3OC)CC2)C1 (configuration not stated)	i	i	i	i	i	-6	nt	nt	nt	nt	nt	nt
CCN1CCN(CCCNC(=O)CCC(=O)N2CC(C)Oc3ccc(C)cc32)CC1 (configuration not stated)	i	i	i	i	i	0	nt	nt	nt	nt	nt	nt
Clc1ccc(OCCn2ccnc2)c(Br)c1	i	i	i	21*	i	5	nt	nt	nt	nt	nt	nt
CCN(CC)c1ccc(CN2CCC(C(=O)NCc3ccc(C)cc3)CC2)cc1	i	i	-5.1*	i	i	23	i	i	i	77%*	58%*	i
C=CCNc1nc(N)c([N+](=O)[O-])c(Nc2ccccc2OC)n1	i	i	i	i	i	-9	nt	nt	nt	nt	nt	nt

High-throughput results (PubChem BioAssay)
